The subject of data set [1] is Rattus norvegicus. Kind of data set: Toxicity in Wistar rat assessed as effect on uric acid level at 200 mg/kg, po for 14 days. The data set is classed as organism-based. As to conditions: in vivo, 336 h. Put shortly:
(§1)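 Normal Wistar rats are given 200 mg/kg orally for 14 days, with vehicle-treated controls. Serum liver markers (SGOT, SGPT, ALP, total protein, total bilirubin) and renal markers (urea, creatinine, uric acid) are then measured, mean ± S.D.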

Data set [2] concerns Rattus norvegicus. Kind of data set: Toxicity in Wistar rat assessed as effect on SGOT level at 200 mg/kg, po for 14 days. The data set is classed as organism-based. The following applies: in vivo, 336 h. In outline: as §1
Data set [3] has as its system Mus musculus. The data set is described as follows: Anticonvulsant activity in Swiss albino mouse assessed as protection against subcutaneous pentylenetetrazole-induced seizures at 5 mg/kg, ip administered 2 hrs prior to PTZ challenge and measured after 30 mins. The data set is classed as functional. The following applies: in the assay text read “30 mg/kg” for “5 mg/kg”. In outline: (§2)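 Mice get a single i.p. dose, then PTZ 85 mg/kg s.c. at 0.5, 1, 2, 3, 4 or 6 h after dosing. Seizure protection is recorded at each interval as percentage of six Swiss Albino mice protected.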

The test system of data set [4] is Mus musculus. Kind of data set: Anticonvulsant activity in Swiss albino mouse assessed as protection against subcutaneous pentylenetetrazole-induced seizures at 30 mg/kg, ip administered 0.5 hrs prior to PTZ challenge and measured after 30 mins. In kind it is functional. Put shortly:
(§3)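 Male Swiss Albino mice (25–30 g), 6 per group, dosed i.p. with drugs in sterile saline, then challenged with PTZ 85 mg/kg s.c. (CD97), given at 10 ml/kg, 0.5 h or 4 h later. Each animal is observed singly for seizures. Protection is scored as protected/total animals.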

In data set [5] the target is T1, Prostaglandin G/H synthase 2 (Homo sapiens) (UniProt P35354).
T1 sequence (whole entry): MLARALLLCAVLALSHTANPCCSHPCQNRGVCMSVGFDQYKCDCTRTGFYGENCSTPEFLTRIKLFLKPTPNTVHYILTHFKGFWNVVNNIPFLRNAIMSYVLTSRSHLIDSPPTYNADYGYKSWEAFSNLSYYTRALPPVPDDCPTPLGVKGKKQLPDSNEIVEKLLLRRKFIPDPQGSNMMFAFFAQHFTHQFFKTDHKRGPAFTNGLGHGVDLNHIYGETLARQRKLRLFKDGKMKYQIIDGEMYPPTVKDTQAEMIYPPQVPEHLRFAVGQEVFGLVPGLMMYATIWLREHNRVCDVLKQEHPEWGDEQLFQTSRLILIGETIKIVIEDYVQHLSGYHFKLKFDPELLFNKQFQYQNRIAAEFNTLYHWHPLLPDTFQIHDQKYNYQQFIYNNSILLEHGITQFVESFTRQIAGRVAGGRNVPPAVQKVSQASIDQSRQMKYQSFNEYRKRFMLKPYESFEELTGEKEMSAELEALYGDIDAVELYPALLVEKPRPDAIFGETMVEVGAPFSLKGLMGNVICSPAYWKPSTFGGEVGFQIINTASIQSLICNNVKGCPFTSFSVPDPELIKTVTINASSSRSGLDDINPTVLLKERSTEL
The data set is described as follows: Inhibition of human recombinant COX2 at 10 uM using arachidonic acid as substrate preincubated for 5 mins followed by substrate addition and measured after 2 mins by ADPH probe-based fluorescence assay relative to control. In outline: (§4)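 Kit assay in 100 mM Tris-HCl pH 8.0. Enzyme, heme and inhibitor (DMSO stocks) are incubated 5 min at room temperature. ADPH is added, then arachidonic acid starts the reaction. After 2 min, fluorescence is read at ex 535/em 590 nm. Percent inhibition is taken versus the 100% activity well, background wells included. IC50 is derived from percentage inhibition, mean of three independent experiments.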

For data set [6], the system named is Rattus norvegicus. The data set is described as follows: Toxicity in Wistar rat assessed as effect on phosphorous level at 200 mg/kg, po for 14 days. In kind it is organism-based. The following applies: in vivo, 336 h.
Data set [7] has as its system Rattus norvegicus. Kind of data set: Toxicity in Wistar rat assessed as lymphocyte level at 200 mg/kg, po for 14 days (reference value: 77.33 +/- 2.08%). As to conditions: in vivo, 336 h. In kind it is organism-based.
In data set [8] the target is T2, Prostaglandin G/H synthase 2 (Homo sapiens, UniProt P35354).
T2 sequence (P35354 whole entry): T1 sequence (whole entry)
Kind of data set: Inhibition of human recombinant COX2 using arachidonic acid as substrate preincubated for 5 mins followed by substrate addition and measured after 2 mins by ADPH probe-based fluorescence assay. Put shortly: as §4

Data set [9] deals with Rattus norvegicus. The data set is described as follows: Anxiolytic activity in ip dosed PTZ-kindled Wistar rat assessed as time spent in light zone by light-dark test (reference value: 3.05 +/- 1.25%). The data set is classed as functional.
The subject of data set [10] is Rattus norvegicus. The data set is described as follows: Toxicity in Wistar rat assessed as effect on total protein level at 200 mg/kg, po for 14 days. The following applies: in vivo, 336 h. The data set is classed as organism-based. In outline:
as §1

In data set [11] the test system is Rattus norvegicus. The data set is described as follows: Toxicity in Wistar rat assessed as monocyte level at 200 mg/kg, po for 14 days (reference value: 2.67 +/- 0.58%). In kind it is organism-based. The following applies: in vivo, 336 h.
The subject of data set [12] is Rattus norvegicus. Kind of data set: Toxicity in Wistar rat assessed as effect on chloride level at 200 mg/kg, po for 14 days. In kind it is organism-based. The following applies: in vivo, 336 h.
Data set [13] deals with Mus musculus. The data set is described as follows: Anticonvulsant activity in Swiss albino mouse assessed as protection against subcutaneous pentylenetetrazole-induced seizures at 300 mg/kg, ip administered 0.5 hrs prior to PTZ challenge and measured after 30 mins. In kind it is functional. In outline: as §3
Data set [14] concerns Rattus norvegicus. The data set is described as follows: Toxicity in Wistar rat assessed as basophils level at 200 mg/kg, po for 14 days (reference value: 0 +/0%). In kind it is organism-based. The following applies: in vivo, 336 h.
Data set [15] has as its system Rattus norvegicus. Kind of data set: Cognitive enhancing effect in ip dosed PTZ-kindled rat assessed as decrease in ratio of second interaction trial to first interaction time by social recognition test (reference value: 0.928 +/- 0.234). In kind it is functional.
The test system of data set [16] is Rattus norvegicus. The data set is described as follows: Antiepileptic activity in rat model of PTZ-induced epileptiogenesis kindling model assessed as decrease of seizure severity at 30 mg/kg, ip measured up to 28 days. In kind it is functional, organism-based. Put shortly: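 Adult male Wistar rats receive PTZ 40 mg/kg i.p. on alternate days for 28 days plus daily i.p. treatment. After each PTZ injection, rats are observed singly for 45 min and scored on the revised Racine scale (stages to 6). Group mean score per week, ±S.D. Statistics are repeated-measures ANOVA with Tukey's test.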

In data set [17] the test system is Mus musculus. Kind of data set: Anticonvulsant activity in Swiss albino mouse assessed as protection against subcutaneous pentylenetetrazole-induced seizures at 30 mg/kg, ip administered 4 hrs prior to PTZ challenge and measured after 30 mins. The data set is classed as functional. In outline: as §3
Data set [18] concerns Rattus norvegicus. The data set is described as follows: Toxicity in Wistar rat assessed as effect on total bilirubin level at 200 mg/kg, po for 14 days. The data set is classed as organism-based. As to conditions: in vivo, 336 h. In outline: as §1
Data set [19] has as its system Rattus norvegicus. Kind of data set: Toxicity in Wistar rat assessed as RBC level at 200 mg/kg, po for 14 days (reference value: 8.19 +/- 0.648 10^6/mm3). In kind it is organism-based. The following applies: in vivo, 336 h.
In data set [20] the test system is Rattus norvegicus. The data set is described as follows: Toxicity in Wistar rat assessed as effect on potassium level at 200 mg/kg, po for 14 days. The data set is classed as organism-based. The following applies: in vivo, 336 h.
The test system of data set [21] is Mus musculus. The data set is described as follows: Anticonvulsant activity in Swiss albino mouse assessed as protection against subcutaneous pentylenetetrazole-induced seizures at 5 mg/kg, ip administered 6 hrs prior to PTZ challenge and measured after 30 mins. The data set is classed as functional. The following applies: in the assay text read “30 mg/kg” for “5 mg/kg”. In outline: as §2

In data set [22] the test system is Mus musculus. The data set is described as follows: Anticonvulsant activity in Swiss albino mouse assessed as protection against subcutaneous pentylenetetrazole-induced seizures at 300 mg/kg, ip administered 4 hrs prior to PTZ challenge and measured after 30 mins. In kind it is functional. In outline: as §3
For data set [23], the system named is Rattus norvegicus. Kind of data set: Toxicity in Wistar rat assessed as TLC level at 200 mg/kg, po for 14 days (reference value: 7.23 +/- 1 10^3/mm3). In kind it is organism-based. As to conditions: in vivo, 336 h.
The test system of data set [24] is Mus musculus. Kind of data set: Anticonvulsant activity in Swiss albino mouse assessed as protection against subcutaneous pentylenetetrazole-induced seizures at 100 mg/kg, ip administered 0.5 hrs prior to PTZ challenge and measured after 30 mins. In kind it is functional. In outline:
as §3

The source made the active and inactive calls. The calls are words filed in the database; no cut-off is given here.

In general, inhibition refers to the drop in the measured response relative to a control, in per cent. Broadly, the IC50 is the concentration that inhibits the measured activity by half. Regarding `Cc1ccc(NC(=S)NNC(=O)Nc2ccc(S(C)(=O)=O)cc2)cc1`, the Activity result is “Non-Toxic” in the data set with Rattus norvegicus [1]; “Non-Toxic” with Rattus norvegicus [2]; 67% in the data set with Mus musculus [3]; 83% in the data set on Mus musculus [4]; “Non-Toxic” in the data set on Rattus norvegicus [6]; 73% in the data set with Rattus norvegicus [7]. Also, the Activity in the data set with Rattus norvegicus [9] is recorded as 13.3%; in the data set with Rattus norvegicus [10] it was “Non-Toxic”; in the data set with Rattus norvegicus [11] it was 2.5%; in the data set with Rattus norvegicus [12], “Non-Toxic”; in the data set with Mus musculus [13] it was 83%; in the data set on Rattus norvegicus [14], 0.5%. Also, the Activity is reported as 83% with Mus musculus [17]; “Non-Toxic” in the data set on Rattus norvegicus [18]; 7.34 ×10⁶ /mm3 with Rattus norvegicus [19]; “Non-Toxic” in the data set with Rattus norvegicus [20]; 67% with Mus musculus [21]; 83% in the data set with Mus musculus [22]. Further, the Activity is 6.25 ×10³ /mm3 in the data set on Rattus norvegicus [23] and 67% in the data set with Mus musculus [24]. The inhibition in data set [5] came out at 75%. For the same compound, the half-maximal inhibitory concentration (IC50) in [8] stood at 2150 nM. In addition, the Ratio with Rattus norvegicus [15] stood at 0.561. In addition, the outcome in the data set with Rattus norvegicus [16] was Active.

The record behind these values is ChEMBL document CHEMBL4152211, “Discovery of novel Methylsulfonyl phenyl derivatives as potent human Cyclooxygenase-2 inhibitors with effective anticonvulsant action: Design, synthesis, in-silico, in-vitro and in-vivo evaluation” (Eur J Med Chem, 2018).
